In ChEMBL document CHEMBL3860061, “A Novel Parkinson's Disease Drug Candidate with Potent Anti-neuroinflammatory Effects through the Src Signaling Pathway” (J Med Chem, 2016):
The source made the active and inactive calls. No cut-off for these calls is given here.

Key:
[1] = target: Proto-oncogene tyrosine-protein kinase Src (Rattus norvegicus) (UniProt Q9WUD9); experiment: Inhibition of Src in Sprague-Dawley rat primary mixed mesecephalic neuron/glial cells assessed as suppression of LPS-induced IL-1beta expression at 10 uM preincubated for 1 hr followed by LPS challenge measured after 5 hrs by ELISA
Procedure, shortened: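 Mixed mesencephalic neuron/glia cultures from E14 Sprague-Dawley rats, used at 7 days. Agent at 10 µM added 1 h before LPS 100 ng/mL; IL-1β and TNF-α in medium measured by ELISA after 5 h, n = 6.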

Mus musculus [2] = experiment: In vivo inhibition of Src in MPTP/probenecid-induced chronic C57/BL mouse Parkinson's disease model assessed as effect on Akt expression level in midbrain at 5 to 20 mg/kg […] once in a day for 7 weeks post 10 doses of MPTP for 5 weeks by Western blot analysis; type: functional, organism-based
Mus musculus [3] = experiment: Antineuro-inflammatrory activity in MPTP-induced subacute C57/BL mouse Parkinson's disease model assessed as decrease in TNF-alpha levels in midbrain at 10 to 20 mg/kg […] dosed 30 mins prior to each MPTP injection for 5 days and administered continuously for 7 days post last MPTP dose measured on day 12 post last dose by ELISA; type: functional, organism-based
Mus musculus [4] = experiment: Neuroprotective activity in MPTP-induced subacute C57/BL mouse Parkinson's disease model assessed as reversal of decline of TH-positive neuron levels in substantia nigra at 10 to 20 mg/kg […] dosed 30 mins prior to each MPTP injection for 5 days and administered continuously for 7 days post last MPTP dose by 3,3'-diaminobenzidine staining based light microscopic analysis; type: functional, organism-based
Procedure, shortened: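 Sub-acute MPTP model (30 mg/kg i.p. × 5 days) with agent (5–20 mg/kg) or L-DOPA pre-dosing and 7 days of continued dosing. Fixed brains cut at 40 µm on a freezing microtome; coronal nigral sections stained with anti-TH and DAB/peroxide; TH-positive cells counted blind by light microscopy.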

Mus musculus [5] = experiment: Antineuro-inflammatrory activity in MPTP-induced subacute C57/BL mouse Parkinson's disease model assessed as decrease in IL-1beta levels in midbrain at 10 to 20 mg/kg […] dosed 30 mins prior to each MPTP injection for 5 days and administered continuously for 7 days post last MPTP dose measured on day 12 post last dose by ELISA; type: functional, organism-based
Procedure, shortened: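 Male C57/BL mice (22–25 g) received MPTP hydrochloride 30 mg/kg i.p. daily for 5 days. Test agent (5, 10, 20 mg/kg) or L-DOPA 20 mg/kg, suspended in 0.5% CMC-Na, given 30 min before each MPTP injection, then continued for 7 more days. On day 12 the midbrain was homogenised in non-denaturing lysis buffer with protease inhibitor and IL-1β or TNF-α measured by ELISA, n = 6, mean ± SD.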

Mus musculus [6] = experiment: In vivo inhibition of Src in MPTP/probenecid-induced chronic C57/BL mouse Parkinson's disease model assessed as effect on NOS1 expression level in midbrain at 5 to 20 mg/kg co-administered with L-DOPA once in a day for 7 weeks post 10 doses of MPTP for 5 weeks by Western blot analysis; type: functional, organism-based
Mus musculus [7] = experiment: Effect on ROCK1 protein expression level in midbrain of MPTP/probenecid-induced chronic C57/BL mouse Parkinson's disease model at 5 to 20 mg/kg dosed once daily for 7 weeks post 10 doses of MPTP/probenecid for 5 weeks by Western blot analysis; type: functional, organism-based
[8] = target: Proto-oncogene tyrosine-protein kinase Src (Rattus norvegicus) (UniProt Q9WUD9); experiment: Inhibition of SRC in Sprague-Dawley rat primary mixed mesecephalic neuron/glial cells assessed as protection against LPS-induced dopaminergic neuro-toxicity by measuring TH expression at 10 uM preincubated for 1 hr followed by LPS challenge measured after 7 days by Western blot analysis
Procedure, shortened: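 Mixed mesencephalic neuron/glia cultures from E14 Sprague-Dawley rats, used at 7 days. Agent at 10 µM added 1 h before LPS 100 ng/mL; TH measured by Western blot after 7 days, n = 4.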

Mus musculus [9] = experiment: Neuroprotective activity in alpha-syn A53T transgenic B6C3H mouse assessed as improvement in motor behavior at 5 to 20 mg/kg dosed once daily for 12 consecutive weeks by pole test; type: functional, organism-based
Mus musculus [10] = experiment: Effect on ARHGAP21 protein expression level in midbrain of MPTP/probenecid-induced chronic C57/BL mouse Parkinson's disease model at 5 to 20 mg/kg dosed once daily for 7 weeks post 10 doses of MPTP/probenecid for 5 weeks by Western blot analysis; type: functional, organism-based
Mus musculus [11] = experiment: In vivo inhibition of Src in MPTP/probenecid-induced chronic C57/BL mouse Parkinson's disease model assessed as effect on Akt expression level in midbrain at 5 to 20 mg/kg dosed once daily for 7 weeks post 10 doses of MPTP/probenecid for 5 weeks by iTRAQ-labelled 2D-LC/MS/MS analysis; type: functional, organism-based
Mus musculus [12] = experiment: In vivo inhibition of Src in MPTP/probenecid-induced chronic C57/BL mouse Parkinson's disease model assessed as effect on PTEN expression level in midbrain at 5 to 20 mg/kg co-administered with L-DOPA once in a day for 7 weeks post 10 doses of MPTP for 5 weeks by Western blot analysis; type: functional, organism-based
Mus musculus [13] = experiment: Neuroprotective activity in MPTP-induced subacute C57/BL mouse Parkinson's disease model assessed as improvement in motor behavior at 5 to 20 mg/kg […] dosed 30 mins prior to each MPTP injection for 5 days and administered continously for 7 days post last MPTP dose by rotarod test; type: functional, organism-based
Procedure, shortened: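 Sub-acute MPTP model (30 mg/kg i.p. × 5 days) in male C57/BL mice. Agent (5–20 mg/kg) or L-DOPA 20 mg/kg given 30 min before each injection and for 7 days after. Rotarod at 14 rpm, up to 120 s, fall latency over three trials 1 h apart. Pole test: 50 cm pole, descent scored 1–5, two trials 1 h apart, pre-trained. n = 15.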

[14] = target: Voltage-gated inwardly rectifying potassium channel KCNH2 (Homo sapiens, UniProt Q12809); experiment: Inhibition of human ERG by whole cell voltage clamp assay
Procedure, shortened: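 Whole-cell voltage clamp. Internal solution: KCl 130 mM, MgCl2 1 mM, EGTA 5 mM, ATP-Mg 5 mM, HEPES 10 mM, pH 7.2. Bath: NaCl 137, CaCl2 1.8, KCl 4, MgCl2 1, glucose 5, HEPES 10 mM, pH 7.4. From a holding potential of −70 mV, 2-s steps to 50 mV in 10 mV increments every 15 s; tail current recorded on a 2-s step from +50 to −40 mV.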

Mus musculus [15] = experiment: Neuroprotective activity in alpha-syn A53T transgenic B6C3H mouse assessed as improvement in motor behavior at 5 to 20 mg/kg dosed once daily for 12 consecutive weeks by rotarod test; type: functional, organism-based
Procedure, shortened: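 Male B6;C3H mice overexpressing mutant alpha-syn (A53T), housed on a 12-h light/dark cycle at 24 °C and 60% humidity, were acclimatised for 1 week. Daily dosing ran 12 consecutive weeks from 4 months of age. Wild-type mice received 0.5% CMC-Na, and L-DOPA 20 mg/kg was the reference. Rotarod ran at 14 rpm for up to 120 s, recording latency to first fall. Each mouse had three trials with 1 h rest between them. n = 15; mean ± SD.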

Mus musculus [16] = experiment: Neuroprotective activity in MPTP/probenecid-induced chronic C57/BL mouse Parkinson's disease model assessed as improvement in motor behavior at 5 to 20 mg/kg dosed once daily for 7 weeks post 10 doses of MPTP/probenecid for 5 weeks measured after last MPTP/probenecid dose by rotarod test; type: functional, organism-based
Procedure, shortened: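 Chronic MPTP/probenecid model (10 doses over 5 weeks), then agent (5–20 mg/kg) or L-DOPA 20 mg/kg daily for 7 weeks. Rotarod at 14 rpm, up to 120 s, fall latency from three trials 1 h apart. Pole test: gauze-wrapped 50 cm pole, descent scored 1–5, two trials 1 h apart after pre-training. n = 15.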

Chain of Proto-oncogene tyrosine-protein kinase Src (Rattus norvegicus) (Q9WUD9 2-536 limits assumed): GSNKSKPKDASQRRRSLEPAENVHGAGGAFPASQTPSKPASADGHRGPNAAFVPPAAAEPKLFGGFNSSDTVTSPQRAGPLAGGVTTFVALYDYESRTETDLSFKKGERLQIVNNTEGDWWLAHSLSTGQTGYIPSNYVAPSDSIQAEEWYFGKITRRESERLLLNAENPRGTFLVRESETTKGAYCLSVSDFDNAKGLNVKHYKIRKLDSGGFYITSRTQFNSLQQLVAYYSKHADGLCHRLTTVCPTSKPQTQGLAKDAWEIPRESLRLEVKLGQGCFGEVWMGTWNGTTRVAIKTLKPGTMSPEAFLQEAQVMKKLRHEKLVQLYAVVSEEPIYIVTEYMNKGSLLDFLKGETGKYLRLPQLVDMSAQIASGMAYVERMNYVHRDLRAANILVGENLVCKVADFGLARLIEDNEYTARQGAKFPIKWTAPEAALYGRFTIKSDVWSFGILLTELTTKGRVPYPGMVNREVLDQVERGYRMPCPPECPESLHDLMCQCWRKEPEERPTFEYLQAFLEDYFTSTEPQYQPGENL
Chain of Voltage-gated inwardly rectifying potassium channel KCNH2 (Q12809 whole entry): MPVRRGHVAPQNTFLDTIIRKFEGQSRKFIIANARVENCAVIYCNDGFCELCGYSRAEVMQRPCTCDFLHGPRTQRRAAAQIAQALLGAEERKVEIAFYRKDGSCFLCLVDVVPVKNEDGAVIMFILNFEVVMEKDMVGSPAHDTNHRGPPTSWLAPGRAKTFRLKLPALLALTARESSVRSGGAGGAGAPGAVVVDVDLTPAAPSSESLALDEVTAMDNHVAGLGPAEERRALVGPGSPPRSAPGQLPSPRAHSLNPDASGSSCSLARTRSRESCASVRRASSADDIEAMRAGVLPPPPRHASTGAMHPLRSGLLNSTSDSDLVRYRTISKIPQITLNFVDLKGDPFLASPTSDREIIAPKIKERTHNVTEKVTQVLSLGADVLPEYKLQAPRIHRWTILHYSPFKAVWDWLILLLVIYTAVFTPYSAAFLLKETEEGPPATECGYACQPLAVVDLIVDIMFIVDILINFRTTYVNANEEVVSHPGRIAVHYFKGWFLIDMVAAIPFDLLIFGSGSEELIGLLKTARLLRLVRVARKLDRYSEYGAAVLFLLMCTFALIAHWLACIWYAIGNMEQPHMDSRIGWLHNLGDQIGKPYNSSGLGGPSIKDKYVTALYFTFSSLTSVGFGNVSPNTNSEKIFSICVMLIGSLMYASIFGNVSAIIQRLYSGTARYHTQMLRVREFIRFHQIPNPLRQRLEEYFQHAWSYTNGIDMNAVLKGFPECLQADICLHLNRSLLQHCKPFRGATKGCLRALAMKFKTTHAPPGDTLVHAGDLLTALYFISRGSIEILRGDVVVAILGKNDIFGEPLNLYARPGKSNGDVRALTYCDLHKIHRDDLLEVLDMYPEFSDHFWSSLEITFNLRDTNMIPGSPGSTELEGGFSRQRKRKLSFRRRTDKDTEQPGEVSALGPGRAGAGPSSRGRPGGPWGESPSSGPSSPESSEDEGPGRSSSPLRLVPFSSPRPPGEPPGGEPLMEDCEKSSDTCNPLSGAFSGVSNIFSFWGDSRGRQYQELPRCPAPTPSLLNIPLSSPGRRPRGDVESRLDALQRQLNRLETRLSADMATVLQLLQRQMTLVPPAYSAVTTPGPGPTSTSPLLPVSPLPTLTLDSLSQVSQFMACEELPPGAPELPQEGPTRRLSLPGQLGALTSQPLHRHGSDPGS

With `COc1cc(OC)c(CN[C@@H](CO)C(=O)O)c(OC)c1` the inhibition [1] was “Active”, the inhibition (Mus musculus [2]) was “Active” and the Activity (Mus musculus [3]) was “Active”. For the same compound, the Activity (Mus musculus [4]) was “Active”, the Activity (Mus musculus [5]) was “Active” and the inhibition (Mus musculus [6]) was “Active”. For the same compound, the Activity (Mus musculus [7]) was “Active”, the inhibition [8] was “Active” and the Activity (Mus musculus [9]) was “Active”. The Activity (Mus musculus [10]) was “Active”, the inhibition (Mus musculus [11]) was “Active” and the inhibition (Mus musculus [12]) was “Active”. The Activity (Mus musculus [13]) was “Active”, the “inhibition (INH)” value [14] was “Active” and the Activity (Mus musculus [15]) was “Active”. The Activity (Mus musculus [16]) was “Active”.
